This note sets out measurements from ChEMBL document CHEMBL2040807, “Facile synthesis, cytotoxic and antimicrobial activity studies of a new group of 6-aryl-3-[4-(methylsulfonyl)benzyl]-7H-[1,2,4]triazolo[3,4-b][1,3,4]thiadiazines” (Eur J Med Chem, 2012).

Assay [1] relates to RAW264.7. The assay is described as follows: Cytotoxicity against mouse RAW264.7 cells assessed as cell death at 50 uM after 48 hrs by MTT assay. It is filed as functional. Particulars: pooled result: one value given for 2 cell lines, strains, targets or settings. A digest of the protocol: (§1)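 Both cell lines were seeded at 1×10⁴ cells per well, with viability checked first by trypan blue exclusion. Compounds were tested in triplicate for 48 h at 37 °C in 5% CO₂. Medium was then replaced with serum-free DMEM, MTT was added, and plates were held 3 h at 37 °C. Formazan was dissolved in DMSO for 15 min and read at 570 nm. % cell death = (A_DMSO − A_sample)/A_DMSO × 100.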
In general terms: Formazan colour is commonly taken as a measure of viable cells.

Assay [2] deals with RAW264.7. The assay is described as follows: Cytotoxicity against mouse RAW264.7 cells after 48 hrs by MTT assay. It is filed as functional, cell-based. Particulars: RAW264.7, 48 h. Put shortly:
(§2)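 Cells seeded at 1 x 10^4 per well (viability by Trypan blue exclusion) and treated in triplicate at 100, 50, 25 and […], 48 h at 37 °C, 5% CO2. Medium was then replaced with serum-free DMEM plus MTT for 3 h. Formazan was dissolved in DMSO for 15 min at 37 °C and read at 570 nm. % cell death was taken relative to vehicle (DMSO) control, and IC50 derived from it.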

Assay [3] concerns Pseudomonas aeruginosa. Briefly: Antibacterial activity against Pseudomonas aeruginosa after 16 hrs by broth dilution method. It is filed as functional. A digest of the protocol: (§3)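 Compound stocks at 1 mg/mL in DMF, serially twofold diluted in trypticase soya broth tubes. Organisms were grown 6 h at 37 °C in trypticase soya broth, adjusted to McFarland […] (10^8 cfu/mL) in PBS, then diluted 10^3-fold in broth to 10^5 cfu/mL; 1 mL of this inoculum was added per tube. Tubes were incubated 16 h at 37 °C, with inoculum and broth controls. MIC was read as the lowest concentration with no visible growth.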
(In general: Dilution methods test growth across graded concentrations, often in twofold steps.)

Assay [4] relates to RAW264.7. Briefly: Cytotoxicity against mouse RAW264.7 cells assessed as cell death at 12.5 uM after 48 hrs by MTT assay. It is filed as functional. The conditions noted are these: pooled result: one value given for 2 cell lines, strains, targets or settings. Put shortly:
as §1

In assay [5] the test system is Escherichia coli. Briefly: Antibacterial activity against Escherichia coli after 16 hrs by broth dilution method. It is filed as functional. A digest of the protocol:
as §3

The subject of assay [6] is HT-29. Briefly: Cytotoxicity against human HT-29 cells after 48 hrs by MTT assay. Particulars: HT-29, 48 h. It is filed as functional, cell-based. A digest of the protocol: as §2
The test system of assay [7] is Staphylococcus aureus. Briefly: Antibacterial activity against Staphylococcus aureus after 16 hrs by broth dilution method. It counts as functional. Put shortly:
as §3

The test system of assay [8] is RAW264.7. Briefly: Cytotoxicity against mouse RAW264.7 cells assessed as cell death at 25 uM after 48 hrs by MTT assay. The conditions noted are these: pooled result: one value given for 2 cell lines, strains, targets or settings. It is filed as functional. Put shortly: as §1
Assay [9] concerns RAW264.7. Briefly: Cytotoxicity against mouse RAW264.7 cells assessed as cell death at 100 uM after 48 hrs by MTT assay. It is filed as functional. The conditions noted are these: pooled result: one value given for 2 cell lines, strains, targets or settings. Put shortly:
as §1

Assay [10] relates to Bacillus cereus. The assay is described as follows: Antibacterial activity against Bacillus cereus after 16 hrs by broth dilution method. It is filed as functional. Put shortly:
as §3

Assay [11] relates to Candida albicans. The assay is described as follows: Antifungal activity against Candida albicans after 16 hrs by broth dilution method. It counts as functional. A digest of the protocol:
as §3

For assay [12], the system named is HT-29. Briefly: Cytotoxicity against human HT-29 cells assessed as cell death at 12.5 uM after 48 hrs by MTT assay. Particulars: pooled result: one value given for 2 cell lines, strains, targets or settings. It is filed as functional. A digest of the protocol: as §1
Assay [13] relates to HT-29. The assay is described as follows: Cytotoxicity against human HT-29 cells assessed as cell death at 25 uM after 48 hrs by MTT assay. It counts as functional. Particulars: pooled result: one value given for 2 cell lines, strains, targets or settings. A digest of the protocol: as §1
Assay [14] relates to RAW264.7. Briefly: Cytotoxicity against mouse RAW264.7 cells assessed as cell death at 2.5 uM after 48 hrs by MTT assay. It is filed as functional.
Assay [15] relates to HT-29. The assay is described as follows: Cytotoxicity against human HT-29 cells assessed as cell death at 2.5 uM after 48 hrs by MTT assay. It counts as functional.

Each structure is given as a SMILES string. In brackets after ≈: the same amount, converted by molar mass. Activity calls are given as the source filed them. The rule behind the calls is not given here.

One may read the IC50 as the concentration at which inhibition is half-maximal. Read a high IC50 as weaker potency. What is called MIC is the least concentration at which growth counts as inhibited.

For `CS(=O)(=O)c1ccc(Cc2nnc3n2N=C(c2ccc(-c4ccccc4)cc2)CS3)cc1`, the Activity was 67.93% in [1], 58.2% in [4], 60.19% in assay [8] and 74.77% in [9]. In addition, the IC50 in assay [2] and in assay [6] was 12.5 µM throughout. The minimum inhibitory concentration (MIC) in assay [3], in [5], in [7], in assay [10] and in assay [11] was 6.25 µg/mL (≈ 13.6 µM) each time.
Take `CS(=O)(=O)c1ccc(Cc2nnc3n2N=C(c2cc(Cl)sc2S(N)(=O)=O)CS3)cc1`: the Activity stood at 27.46% in assay [1], 22.8% in assay [4], 18.66% in assay [8] and 35.22% in assay [9]. The IC50 in [2] and in assay [6] was over 100 µM each time. Also, the MIC was determined as 6.25 µg/mL (≈ 12.4 µM) in assay [3]; 6.25 µg/mL (≈ 12.4 µM) in assay [5]; 12.5 µg/mL (≈ 24.8 µM) in assay [7]; 12.5 µg/mL (≈ 24.8 µM) in assay [10]; 6.25 µg/mL (≈ 12.4 µM) in assay [11].
Regarding `CS(=O)(=O)c1ccc(Cc2nnc3n2N=C(c2ccc(O)c(C(N)=O)c2)CS3)cc1`, the Activity is given as 33.06% in assay [1], 24.81% in [4], 24.66% in [8] and 37.08% in assay [9]. The IC50 in assay [2] and in assay [6] was over 100 µM each time. Besides, the MIC turned out to be 6.25 µg/mL (≈ 14.1 µM) in [3]; 6.25 µg/mL (≈ 14.1 µM) in [5]; 12.5 µg/mL (≈ 28.2 µM) in assay [7]; 3.12 µg/mL (≈ 7.05 µM) in assay [10]; 3.12 µg/mL (≈ 7.05 µM) in assay [11].
For the compound `OC(Cn1cncn1)(Cn1cncn1)c1ccc(F)cc1F` [FLUCONAZOLE], the MIC in [11] was found to be 0.8 µg/mL (≈ 2.61 µM).
Consider `CS(=O)(=O)c1ccc(Cc2nnc3n2N=C(c2cc(Cl)sc2Cl)CS3)cc1`, for which the Activity in [1] is listed as 25.54%; in assay [9] it was 47.27%. The IC50 in [2] and in [6] was over 100 µM in each case. Moreover, the MIC in assay [3] was 6.25 µg/mL (≈ 13.6 µM); in assay [5], 6.25 µg/mL (≈ 13.6 µM); in [7], 6.25 µg/mL (≈ 13.6 µM); in assay [10], 6.25 µg/mL (≈ 13.6 µM); in assay [11], 3.12 µg/mL (≈ 6.8 µM). Further, the outcome in assay [12], in assay [4], in assay [13] and in [8] was inactive.
Regarding `COc1cccc2c1C(=O)c1c(O)c3c(c(O)c1C2=O)C[C@@](O)(C(=O)CO)C[C@@H]3O[C@H]1C[C@H](N)[C@H](O)[C@H](C)O1` [DOXORUBICIN], the Activity in [14] and in assay [15] was 78.2% throughout.
For the compound `CS(=O)(=O)c1ccc(Cc2nnc3n2N=C(c2cc4ccccc4c(=O)o2)CS3)cc1`, the Activity is 14.86% in assay [1], 22.43% in assay [4], 25.58% in assay [8] and 10.63% in assay [9]. For the same compound, the IC50 in [2] and in assay [6] was over 100 µM in each case. Further, the MIC is 6.25 µg/mL (≈ 13.8 µM) in assay [3]; 6.25 µg/mL (≈ 13.8 µM) in [5]; 6.25 µg/mL (≈ 13.8 µM) in assay [7]; 6.25 µg/mL (≈ 13.8 µM) in [10]; 3.12 µg/mL (≈ 6.91 µM) in [11].
On to `CS(=O)(=O)c1ccc(Cc2nnc3n2N=C(c2ccc(Cl)cc2Cl)CS3)cc1`, for which the Activity in assay [1] was determined as 27.33%; in assay [4], 27.99%; in [8], 24.19%; in assay [9] it was 30.99%. Further, the IC50 in assay [2] and in assay [6] was over 100 µM in each case. The minimum inhibitory concentration (MIC) in assay [3] amounted to 6.25 µg/mL (≈ 13.8 µM); in [5] it was 3.12 µg/mL (≈ 6.89 µM); in [7], 12.5 µg/mL (≈ 27.6 µM); in assay [10], 6.25 µg/mL (≈ 13.8 µM); in assay [11] it was 6.25 µg/mL (≈ 13.8 µM).
`CS(=O)(=O)c1ccc(Cc2nnc3n2N=C(c2cc(Cl)cc4c2-c2ccc(Cl)cc2C4)CS3)cc1`: the Activity in [1] is 43.12%; in [4], 41.05%; in assay [8], 44.8%; in [9], 50.33%. In addition, the IC50 in assay [2] and in assay [6] was 100 µM each time. The MIC in assay [3] came to 3.12 µg/mL (≈ 5.77 µM); in [5] it was 6.25 µg/mL (≈ 11.5 µM); in assay [7], 12.5 µg/mL (≈ 23.1 µM); in assay [10], 6.25 µg/mL (≈ 11.5 µM); in assay [11], 6.25 µg/mL (≈ 11.5 µM).
In the case of `CC1(C)S[C@@H]2[C@H](NC(=O)Cc3ccccc3)C(=O)N2[C@H]1C(=O)O` [PENICILLIN G], the MIC in assay [3], in assay [5], in assay [7] and in [10] was 0.12 µg/mL (≈ 0.359 µM) each time.
On to `CS(=O)(=O)c1ccc(Cc2nnc3n2N=C(c2ccccc2)CS3)cc1`, for which the Activity in assay [1] amounted to 46.73%; in [4], 41.97%; in [8], 50.95%; in assay [9], 55.51%. Also, the IC50 in assay [2] and in assay [6] was 25 µM throughout. Moreover, the MIC in [3] was 6.25 µg/mL (≈ 16.3 µM); in [5], 6.25 µg/mL (≈ 16.3 µM); in assay [7] it was 6.25 µg/mL (≈ 16.3 µM); in [10], 6.25 µg/mL (≈ 16.3 µM); in assay [11], 25 µg/mL (≈ 65 µM).
As to `Cc1ccc(C2=Nn3c(Cc4ccc(S(C)(=O)=O)cc4)nnc3SC2)cc1`, the Activity in assay [1] came out at 37.91%; in [8], 1.26%; in [9] it was 38.53%. Further, the IC50 in assay [2] and in [6] was over 100 µM throughout. The MIC in assay [3] came to 12.5 µg/mL (≈ 31.4 µM); in assay [5] it was 12.5 µg/mL (≈ 31.4 µM); in assay [7], 12.5 µg/mL (≈ 31.4 µM); in [10] it was 12.5 µg/mL (≈ 31.4 µM); in [11] it was 1.56 µg/mL (≈ 3.92 µM). Moreover, the result in assay [12] and in assay [4] was inactive.
